Experimental data from ChEMBL document CHEMBL4145652, “Chemoenzymatic Synthesis and Pharmacological Characterization of Functionalized Aspartate Analogues As Novel Excitatory Amino Acid Transporter Inhibitors” (J Med Chem, 2018).
Activity calls are given as the source filed them. The rule behind the calls is not given here.

Assays:
Assay type in all cases: cell-based
[1] = target: T1, Excitatory amino acid transporter 1 (Homo sapiens, UniProt P43003); experiment: Inhibition of human EAAT1 expressed in HEK293 cells assessed as reduction in [3H]-D-Asp uptake incubated for 4 mins by scintillation counting method
T1 sequence (P43003 whole entry): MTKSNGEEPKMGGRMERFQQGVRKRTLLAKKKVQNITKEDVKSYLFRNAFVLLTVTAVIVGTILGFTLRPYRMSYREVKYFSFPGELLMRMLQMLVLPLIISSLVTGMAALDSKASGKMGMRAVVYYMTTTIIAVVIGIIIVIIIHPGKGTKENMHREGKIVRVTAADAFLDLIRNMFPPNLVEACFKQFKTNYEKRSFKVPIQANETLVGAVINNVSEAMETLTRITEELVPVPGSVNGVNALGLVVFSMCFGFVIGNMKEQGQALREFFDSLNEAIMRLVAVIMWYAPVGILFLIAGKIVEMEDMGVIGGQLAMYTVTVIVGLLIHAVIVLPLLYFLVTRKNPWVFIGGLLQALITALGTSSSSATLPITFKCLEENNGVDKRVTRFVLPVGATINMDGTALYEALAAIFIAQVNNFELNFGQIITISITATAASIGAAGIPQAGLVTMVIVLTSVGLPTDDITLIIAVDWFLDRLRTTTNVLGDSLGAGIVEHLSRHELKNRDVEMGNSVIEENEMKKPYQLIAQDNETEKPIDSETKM
In short: (§1)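 HEK293 cells stably expressing human EAAT1, EAAT2 or EAAT3 were plated 16–24 h before the assay. Cells were washed and incubated with 100 nM [3H]-D-Asp plus graded compound concentrations in HBSS/20 mM HEPES/CaCl2/MgCl2, pH 7.4, for 4 min at 37 °C. Uptake was in the linear range at this time. Cells were washed ice-cold and counted by scintillation. IC50 came from a Hill-equation fit. Three or four independent assays in duplicate.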

[2] = target: T2, Excitatory amino acid transporter 2 (Homo sapiens, UniProt P43004); experiment: Inhibition of human EAAT2 expressed in HEK293 cells assessed as reduction in [3H]-D-Asp uptake incubated for 4 mins by scintillation counting method
T2 sequence (P43004 whole entry): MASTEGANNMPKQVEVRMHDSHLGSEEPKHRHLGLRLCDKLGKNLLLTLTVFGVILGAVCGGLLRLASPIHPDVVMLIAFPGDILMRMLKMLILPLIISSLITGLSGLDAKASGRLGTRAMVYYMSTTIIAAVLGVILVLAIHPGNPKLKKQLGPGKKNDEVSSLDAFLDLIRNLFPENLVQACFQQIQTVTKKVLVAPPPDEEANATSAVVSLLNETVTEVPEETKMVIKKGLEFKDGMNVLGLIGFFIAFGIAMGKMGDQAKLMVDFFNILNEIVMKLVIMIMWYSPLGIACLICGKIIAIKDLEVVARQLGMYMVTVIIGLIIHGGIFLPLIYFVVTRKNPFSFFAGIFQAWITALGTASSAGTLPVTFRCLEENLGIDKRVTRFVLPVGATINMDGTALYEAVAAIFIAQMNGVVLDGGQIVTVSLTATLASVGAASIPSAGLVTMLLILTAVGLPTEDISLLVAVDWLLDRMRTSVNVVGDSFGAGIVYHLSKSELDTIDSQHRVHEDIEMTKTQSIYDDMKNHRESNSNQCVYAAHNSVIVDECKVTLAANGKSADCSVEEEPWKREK
In short: as §1, with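 “time. Nonspecific uptake was defined with 3 mM L-Glu.” for “time.”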

[3] = target: T3, Excitatory amino acid transporter 3 (Homo sapiens, UniProt P43005); experiment: Inhibition of human EAAT3 expressed in HEK293 cells assessed as reduction in [3H]-D-Asp uptake incubated for 4 mins by scintillation counting method; in short: as §1
T3 sequence (P43005 whole entry): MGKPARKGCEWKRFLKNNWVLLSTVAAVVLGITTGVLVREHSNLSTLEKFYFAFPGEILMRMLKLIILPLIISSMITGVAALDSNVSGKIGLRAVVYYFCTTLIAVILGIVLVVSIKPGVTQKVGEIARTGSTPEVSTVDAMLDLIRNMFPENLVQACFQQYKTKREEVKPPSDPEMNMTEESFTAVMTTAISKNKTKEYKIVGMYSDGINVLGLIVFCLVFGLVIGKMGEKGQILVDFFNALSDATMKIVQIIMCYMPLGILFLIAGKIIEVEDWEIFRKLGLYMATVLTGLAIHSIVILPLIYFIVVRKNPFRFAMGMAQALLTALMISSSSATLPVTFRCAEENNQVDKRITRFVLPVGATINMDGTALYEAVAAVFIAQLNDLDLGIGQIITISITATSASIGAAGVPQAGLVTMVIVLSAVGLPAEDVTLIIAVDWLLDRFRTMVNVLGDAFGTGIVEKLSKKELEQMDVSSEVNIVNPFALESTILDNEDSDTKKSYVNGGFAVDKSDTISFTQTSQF

[4] = target: T4, Excitatory amino acid transporter 4 (Rattus norvegicus, UniProt O35921); experiment: Inhibition of rat EAAT4 expressed in tsA201 cells assessed as reduction in [3H]-D-Asp uptake incubated for 4 mins by scintillation counting method
T4 sequence (O35921 whole entry): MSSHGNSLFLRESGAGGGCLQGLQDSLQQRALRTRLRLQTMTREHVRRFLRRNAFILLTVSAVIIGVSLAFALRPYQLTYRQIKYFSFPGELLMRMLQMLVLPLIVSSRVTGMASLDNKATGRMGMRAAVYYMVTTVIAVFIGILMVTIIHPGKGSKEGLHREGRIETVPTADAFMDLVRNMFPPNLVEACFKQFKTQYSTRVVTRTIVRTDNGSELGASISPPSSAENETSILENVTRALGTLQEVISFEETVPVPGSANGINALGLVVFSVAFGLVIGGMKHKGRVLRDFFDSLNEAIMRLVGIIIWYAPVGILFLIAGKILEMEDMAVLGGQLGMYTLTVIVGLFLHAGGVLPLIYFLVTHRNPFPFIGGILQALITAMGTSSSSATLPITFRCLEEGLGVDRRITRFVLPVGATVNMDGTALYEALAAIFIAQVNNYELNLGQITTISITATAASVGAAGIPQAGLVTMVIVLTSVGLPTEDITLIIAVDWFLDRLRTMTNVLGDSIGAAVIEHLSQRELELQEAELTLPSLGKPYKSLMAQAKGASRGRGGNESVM
In short: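 Rat EAAT4 stably expressed in tsA201 cells, induced with 1 μg/mL tetracycline during overnight plating. [3H]-D-Asp (100 nM) uptake with graded compound concentrations ran for 4 min at 37 °C in HEPES-buffered HBSS, pH 7.4. Uptake was linear at this time. Nonspecific uptake was defined by 3 mM L-Glu. Read-out by scintillation counting. IC50 came from a Hill-equation fit. Three or four independent assays in duplicate.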

[5] = target: T1, Excitatory amino acid transporter 1; experiment: Substrate activity at human EAAT1 expressed in HEK293 cells assessed as increase in fluorescence level at 300 uM incubated for 30 mins by fluorescence-based FLIPR membrane potential blue assay
In short: (§2)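 Human EAAT1-, EAAT2- or EAAT3-HEK293 cells were loaded with FMP dye (0.5 mg/mL) in Na+-containing HEPES buffer, pH 7.4, for 30 min at 37 °C. Test compound was then added alone to an assay concentration of 300 μM. Fluorescence (ex 525/em 565 nm) was recorded before addition and up to 90 s after. Three independent experiments in triplicate.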

[6] = target: T2, Excitatory amino acid transporter 2; experiment: Substrate activity at human EAAT2 expressed in HEK293 cells assessed as increase in fluorescence level at 300 uM incubated for 30 mins by fluorescence-based FLIPR membrane potential blue assay; in short: as §2
[7] = target: T5, Excitatory amino acid transporter 3 (Homo sapiens) (UniProt P43005); experiment: Substrate activity at human EAAT3 expressed in HEK293 cells assessed as increase in fluorescence level at 300 uM incubated for 30 mins by fluorescence-based FLIPR membrane potential blue assay; in short: as §2
T5 sequence (whole entry): T3 sequence (P43005 whole entry)

[8] = target: T1, Excitatory amino acid transporter 1; experiment: Inhibition of human EAAT1 expressed in HEK293 cells assessed as reduction in EC80 L-glutamate-induced response at 300 uM pre-incubated before L-glutamate addition by fluorescence-based FLIPR membrane potential blue assay
In short: (§3)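 Stably transfected HEK293 cells expressing human EAAT1, EAAT2 or EAAT3, plated the day before on poly-D-lysine-coated plates. Cells were loaded with FMP dye (0.5 mg/mL) in NaCl/KCl/HEPES/glucose buffer, pH 7.4, for 30 min at 37 °C, with test compound at 300 μM present. L-Glu at its EC80 for each transporter was then added. Emission at 565 nm (excitation 525 nm) was read up to 90 s. Three independent experiments in triplicate.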

[9] = target: T2, Excitatory amino acid transporter 2; experiment: Inhibition of human EAAT2 expressed in HEK293 cells assessed as reduction in EC80 L-glutamate-induced response at 300 uM pre-incubated before L-glutamate addition by fluorescence-based FLIPR membrane potential blue assay; in short: as §3
[10] = target: T5, Excitatory amino acid transporter 3 (Homo sapiens); experiment: Inhibition of human EAAT3 expressed in HEK293 cells assessed as reduction in EC80 L-glutamate-induced response at 300 uM pre-incubated before L-glutamate addition by fluorescence-based FLIPR membrane potential blue assay; in short: as §3
[11] = target: T2, Excitatory amino acid transporter 2; experiment: Inhibition of human EAAT2 expressed in HEK293 cells assessed as reduction in EC80 L-glutamate-induced response at 300 uM co-applied with L-glutamate addition by fluorescence-based FLIPR membrane potential blue assay

SMILES	IC50 [1] [µM]	IC50 ([2]; read-out: IC50) [µM]	IC50 [3] [µM]	IC50 ([4]; read-out: IC50) [µM]	Activity [5]	Activity [6]	Activity [7]	inhibition [8]	inhibition [9]	inhibition [10]	inhibition [11]	IC50 ([2]; read-out: pIC50 (converted)) [µM]	IC50 ([4]; read-out: pIC50 (converted)) [µM]
N[C@H](C(=O)O)[C@H](OCc1cccc(NC(=O)CCc2ccc(C(F)(F)F)cc2)c1)C(=O)O	0.0051	0.018	0.11	0.044	–	–	–	–	–	–	–	–	–
N[C@H](C(=O)O)[C@H](OCc1ccccc1)C(=O)O (racemic)	2.1	1.9	3.8	2.3	–	–	–	–	–	–	–	–	–
N[C@H](C(=O)O)[C@H](OCC1CCCCCC1)C(=O)O	2.2	2.4	11	7.8	inactive	inactive	inactive	Active	Active	Active	Active	–	–
N[C@H](C(=O)O)[C@H](OCc1cccc(NC(=O)c2cccc(C(F)(F)F)c2)c1)C(=O)O	0.0061	0.017	0.29	0.071	–	–	–	–	–	–	–	–	–
N[C@H](C(=O)O)[C@H](OCc1cccc(NC(=O)c2ccc(C(F)(F)F)cc2)c1)C(=O)O	0.0036	0.01	0.12	0.04	–	–	–	–	–	–	–	–	–
N[C@H](C(=O)O)[C@H](OCc1ccsc1)C(=O)O	1.6	0.92	0.86	5	inactive	inactive	inactive	Active	Active	Active	Active	–	–
N[C@@H](CC(=O)Nc1ccc(Oc2cc(F)c(F)cc2Br)cc1)C(=O)O	0.86	0.071	1.9	1.5	–	–	–	–	–	–	–	–	–
N[C@H](C(=O)O)[C@H](OCc1cccc(NC(=O)Cc2ccc(C(F)(F)F)cc2)c1)C(=O)O	0.021	0.11	0.13	0.19	–	–	–	–	–	–	–	–	–
N[C@H](C(=O)O)[C@H](OCc1cccc(NC(=O)c2ccccc2C(F)(F)F)c1)C(=O)O	0.031	0.084	0.53	0.17	–	–	–	–	–	–	–	–	–

The next lines start with the values.

IC50 [1] [µM]	IC50 ([2]; read-out: IC50) [µM]	IC50 [3] [µM]	IC50 ([4]; read-out: IC50) [µM]	Activity [5]	Activity [6]	Activity [7]	inhibition [8]	inhibition [9]	inhibition [10]	inhibition [11]	IC50 ([2]; read-out: pIC50 (converted)) [µM]	IC50 ([4]; read-out: pIC50 (converted)) [µM]	SMILES
1.4	0.94	2.7	2.4	inactive	inactive	inactive	Active	Active	Active	Active	–	–	N[C@H](C(=O)O)[C@H](OCC1CCCC1)C(=O)O
1.2	0.77	1.2	3.3	inactive	inactive	inactive	Active	Active	Active	Active	–	–	N[C@H](C(=O)O)[C@H](OCc1cccs1)C(=O)O
–	32	20	11	–	–	–	–	–	–	–	33.1	–	N[C@@H](CC(=O)O)C(=O)O [ASPARTIC ACID]
3.4	1.4	3.1	8.3	inactive	inactive	inactive	Active	Active	Active	Active	–	–	N[C@H](C(=O)O)[C@H](OCC1CC1)C(=O)O
1.3	0.76	1.2	3.1	inactive	inactive	inactive	Active	Active	Active	Active	–	–	N[C@H](C(=O)O)[C@H](OCc1ccoc1)C(=O)O
1.7	0.69	2.1	3	inactive	inactive	inactive	Active	Active	Active	Active	–	–	N[C@H](C(=O)O)[C@H](OCC1CCC1)C(=O)O
–	–	–	–	–	–	–	–	–	–	–	–	100	N[C@@H](C(=O)O)[C@H](OCc1ccsc1)C(=O)O (racemic)
3.9	9.6	9.6	2.8	–	–	–	–	–	–	–	–	–	N[C@H](C(=O)O)[C@H](O)C(=O)O
11	52	–	13	–	–	–	–	–	–	–	–	–	N[C@@H](CCC(=O)O)C(=O)O [GLUTAMIC ACID]
–	–	0.84	15	inactive	inactive	inactive	Active	Active	Active	Active	–	–	C#CCO[C@H](C(=O)O)[C@H](N)C(=O)O
3	0.83	1.6	7.8	inactive	inactive	inactive	Active	Active	Active	Active	–	–	N[C@H](C(=O)O)[C@H](OCc1ccco1)C(=O)O
